PMC11474258 (RSC Advances, 2024)
Values after ≈ are worked out from the molar mass of the structure shown.

Tests used:
[1] = concentrations up to 5 mM; cited from earlier work
A549 cells = assay: MTT cell viability assay; format: cell-based; conditions: 18 h, triplicates, CX4 alone up to 200 μM
Outline: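 A549 cells were grown in DMEM/F12 with 10% heat-inactivated FBS and 1% penicillin/streptomycin at 37 °C, 5% CO2. They were seeded at 1×10^4 cells/well and exposed in triplicate for 18 h to a range of test compound concentrations, alone or complexed with peptide. CX4 was at most 4 mM in complexes. MTT absorbance was read at 570 nm and reported as mean ± standard error, with Tukey test (P < 0.05).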

[2] = Spectral titration of phenol with guanidine HCl; conditions: calculated from the binding isotherm of phenol with guanidine HCl
[3] = UV-vis titration of curcumin with phenol; format: binding; conditions: isotherm at 430 nm, 1:1 model, non-linear regression
Outline: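 Curcumin was spectroscopically titrated with phenol, which stands in for the tyrosine side chain. The binding isotherm was plotted from absorbance at 430 nm. Ka was fitted by nonlinear regression to a one-host-to-one-guest binding model.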

[4] = cited from earlier work
[5] = Overall binding constant of curcumin; conditions: average of fluorescence (tyrosine) and UV-vis (phenol) titration
Solubility of curcumin = format: physicochemical; conditions: in the presence of FAM-Y4R4; absorption peak at 425 nm, curcumin standard curve

SMILES: O=S(=O)(O)c1cc2c(O)c(c1)Cc1cc(S(=O)(=O)O)cc(c1O)Cc1cc(S(=O)(=O)O)cc(c1O)Cc1cc(S(=O)(=O)O)cc(c1O)C2 [CX4, p-sulfonatocalix[4]arene]
- hemolytic toxicity [1]: no hemolytic toxicity
- maximum decrease in cell viability (A549 cells): ≤ 22%

SMILES: Cl.N=C(N)N [guanidine HCl]
- binding energy [2]: 8.13 kcal/mol

SMILES: COc1cc(/C=C/C(=O)CC(=O)/C=C/c2ccc(O)c(OC)c2)ccc1O [curcumin]
- Ka of curcumin to phenol [3]: 4.6e+06 M⁻¹
- solubility in water [4]: 0.03 µM (≈ 0.0111 µg/mL)
- overall binding constant Ka (average of the two values) [5]: 2.38e+06 M⁻¹
- solubility of curcumin when bound to the tyrosines of FAM-Y4R4 (Solubility of curcumin): 0.4 µM
